From ChEMBL document CHEMBL1914430, “Synthesis of some new 1,3,5-trisubstituted pyrazolines bearing benzene sulfonamide as anticancer and anti-inflammatory agents” (Bioorg Med Chem Lett, 2011)

Assays:
Format in all cases: functional
[1] = system: Rattus norvegicus; test: Antiinflammatory activity in Wistar rat assessed as inhibition of carrageenan-induced hind paw edema at 20 mg/kg, po administered 30 mins before carrageenan challenge measured after 3 hrs by plethysmometer
Method in brief: (§1)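 Wistar rats of either sex, 150–175 g, fasted 16 h, n = 6 per group. Compound given orally at 20 mg/kg as a suspension in 1% CMC in water (10 mL/kg); controls got vehicle only. After 30 min, 0.1 mL of 1% carrageenan in saline was injected subplantar into the left hind paw. Paw volume was measured by plethysmometer at 0, 3 and 5 h. Inhibition = (1 − Vt/Vc) × 100, reported as mean ± SEM.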

[2] = system: Rattus norvegicus; test: Antiinflammatory activity in Wistar rat assessed as inhibition of carrageenan-induced hind paw edema at 20 mg/kg, po administered 30 mins before carrageenan challenge measured after 5 hrs by plethysmometer; method in brief: as §1
[3] = system: CCRF-CEM; test: Anticancer activity against human CCRF-CEM cells after 48 hrs
Method in brief: (§2)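 NCI Drug Evaluation Branch 60-cell-line screen across leukemia, melanoma, lung, colon, CNS, ovarian, renal, prostate and breast panels. The incubation period is 48 h. Parameters are derived from dose–response data: GI50 is the concentration giving 50% decrease in net growth, TGI is total growth inhibition, and LC50 is net 50% loss of initial cells. Values beyond the tested range are reported as greater or less than the maximum or minimum concentration.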

[4] = system: K562; test: Anticancer activity against human K562 cells after 48 hrs; details: K562, 48 h; method in brief: as §2
[5] = system: A549; test: Anticancer activity against human A549 cells after 48 hrs; details: A549, 48 h; method in brief: as §2
[6] = system: EKVX; test: Anticancer activity against human EKVX cells after 48 hrs; method in brief: as §2
[7] = system: NCI-H226; test: Anticancer activity against human NCI-H226 cells after 48 hrs; details: NCI-H226, 48 h
Method in brief: (§3)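 NCI 60-line panel protocol with a 48 h incubation. Per line: GI50 = concentration giving 50% decrease in net cell growth; TGI = total growth inhibition; LC50 = net 50% loss of initial cells. When the level was not reached or was exceeded, the value is given as greater or less than the highest or lowest concentration tested.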

[8] = system: NCI-H23; test: Anticancer activity against human NCI-H23 cells after 48 hrs; details: NCI-H23, 48 h; method in brief: as §3
[9] = system: NCI-H460; test: Anticancer activity against human NCI-H460 cells after 48 hrs; details: NCI-H460, 48 h; method in brief: as §3
[10] = system: HCC 2998; test: Anticancer activity against human HCC2998 cells after 48 hrs; details: HCC 2998, 48 h; method in brief: as §2
[11] = system: HCT-15; test: Anticancer activity against human HCT15 cells after 48 hrs; details: HCT-15, 48 h; method in brief: as §2
[12] = system: KM12; test: Anticancer activity against human KM12 cells after 48 hrs; details: KM12, 48 h; method in brief: as §2
[13] = system: SW-620; test: Anticancer activity against human SW620 cells after 48 hrs; details: SW-620, 48 h; method in brief: as §3
[14] = system: SF-268; test: Anticancer activity against human SF268 cells after 48 hrs; details: SF-268, 48 h; method in brief: as §3
[15] = system: SF-539; test: Anticancer activity against human SF539 cells after 48 hrs; details: SF-539, 48 h; method in brief: as §3
[16] = system: SNB-75; test: Anticancer activity against human SNB75 cells after 48 hrs; details: SNB-75, 48 h; method in brief: as §3
[17] = system: MDA-MB-435; test: Anticancer activity against human MDA-MB-435 cells after 48 hrs; details: MDA-MB-435, 48 h; method in brief: as §2
[18] = system: SK-MEL-2; test: Anticancer activity against human SK-MEL-2 cells after 48 hrs; details: SK-MEL-2, 48 h; method in brief: as §3
[19] = system: SK-MEL-28; test: Anticancer activity against human SK-MEL-28 cells after 48 hrs; details: SK-MEL-28, 48 h; method in brief: as §3
[20] = system: UACC-62; test: Anticancer activity against human UACC62 cells after 48 hrs; details: UACC-62, 48 h
Method in brief: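 NCI ~60 human tumour cell line panel with a 48 h incubation. GI50 is the concentration giving a 50% fall in net growth, TGI gives total growth inhibition, and LC50 gives a net 50% loss of initial cells. An effect not reached or exceeded is reported as greater or less than the highest or lowest concentration tested.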

[21] = system: IGROV-1; test: Anticancer activity against human IGROV1 cells after 48 hrs; details: IGROV-1, 48 h; method in brief: as §2
[22] = system: OVCAR-3; test: Anticancer activity against human OVCAR3 cells after 48 hrs; details: OVCAR-3, 48 h; method in brief: as §3
[23] = system: OVCAR-4; test: Anticancer activity against human OVCAR4 cells after 48 hrs; details: OVCAR-4, 48 h; method in brief: as §3
[24] = system: NCI/ADR-RES; test: Anticancer activity against human NCI/ADR-RES cells after 48 hrs; method in brief: as §3
[25] = system: SK-OV-3; test: Anticancer activity against human SKOV3 cells after 48 hrs; details: SK-OV-3, 48 h; method in brief: as §3
[26] = system: 786-0; test: Anticancer activity against human 786-0 cells after 48 hrs; details: 786-0, 48 h; method in brief: as §2
[27] = system: A498; test: Anticancer activity against human A498 cells after 48 hrs; details: A498, 48 h; method in brief: as §2
[28] = system: RXF 393; test: Anticancer activity against human RXF393 cells after 48 hrs; details: RXF 393, 48 h; method in brief: as §3
[29] = system: MCF7; test: Anticancer activity against human MCF7 cells after 48 hrs; details: MCF7, 48 h; method in brief: as §2
[30] = read-out: LC50 (the source's name)

SMILES: Cc1cc(O)c(C2=NN(c3ccc(S(N)(=O)=O)cc3)C(c3ccccc3O)C2)cc1Cl (stereo not drawn)
- inhibition in vivo at 20 mg/kg [1]: 73.6%
- inhibition in vivo at 20 mg/kg [2]: 59.5%
- GI50 [3]: 4.17 µM
- LC50 (concentration causing net 50% loss of initial cells) [3]: > 100 µM
- TGI [3]: > 100 µM
- GI50 [4]: 2.56 µM
- LC50 (concentration killing 50% of initial cells) [4]: > 100 µM
- TGI [4]: 14.6 µM
- GI50 [5]: 3.69 µM
- LC50 (net 50% loss of initial cells) [5]: 60.5 µM
- TGI [5]: 15.5 µM
- GI50 [6]: 1.99 µM
- TGI [6]: 7.16 µM
- CC50 [6, 30]: 39.7 µM
- GI50 [7]: 2.21 µM
- TGI [7]: 7.55 µM
- CC50 [7, 30]: 86.5 µM
- GI50 [8]: 2.09 µM
- LC50 (concentration killing 50% of initial cells) [8]: 16 µM
- TGI [8]: 5.03 µM
- GI50 [9]: 2.06 µM
- LC50 (50% lethal concentration) [9]: 9.4 µM
- TGI [9]: 4.48 µM
- GI50 [10]: 2.13 µM
- LC50 (net 50% loss of initial cells) [10]: 8.74 µM
- TGI [10]: 4.31 µM
- GI50 [11]: 3.64 µM
- TGI [11]: 13.4 µM
- CC50 [11, 30]: 44.7 µM
- GI50 [12]: 1.78 µM
- LC50 (concentration causing net 50% loss of initial cells) [12]: 6.82 µM
- TGI [12]: 3.48 µM
- GI50 [13]: 1.76 µM
- TGI [13]: 3.59 µM
- CC50 [13, 30]: 7.35 µM
- GI50 [14]: 2.64 µM
- LC50 (concentration killing 50% of initial cells) [14]: 51.9 µM
- TGI [14]: 8.06 µM
- GI50 [15]: 1.6 µM
- LC50 (concentration causing net 50% loss of initial cells) [15]: 5.69 µM
- TGI [15]: 3.02 µM
- GI50 [16]: 1.79 µM
- TGI [16]: 13.6 µM
- CC50 [16, 30]: 37.1 µM
- GI50 [17]: 2.04 µM
- TGI [17]: 4.49 µM
- CC50 [17, 30]: 9.88 µM
- GI50 [18]: 11 µM
- LC50 [18]: 67 µM
- TGI [18]: 27.2 µM
- GI50 [19]: 4.05 µM
- TGI [19]: 13.5 µM
- CC50 [19, 30]: 37.8 µM
- GI50 [20]: 3.54 µM
- LC50 [20]: 40.8 µM
- TGI [20]: 15.5 µM
- GI50 [21]: 1.63 µM
- LC50 (net 50% loss of initial cells) [21]: 37.4 µM
- TGI [21]: 11.2 µM
- GI50 [22]: 1.81 µM
- LC50 (concentration giving 50% net loss of initial cells) [22]: 11.3 µM
- TGI [22]: 3.73 µM
- GI50 [23]: 3.9 µM
- LC50 [23]: 51.8 µM
- TGI [23]: 16 µM
- GI50 [24]: 3.61 µM
- TGI [24]: 14.1 µM
- CC50 [24, 30]: 54.1 µM
- GI50 [25]: 4.41 µM
- TGI [25]: 14.9 µM
- CC50 [25, 30]: 38.6 µM
- GI50 [26]: 2.23 µM
- TGI [26]: 4.21 µM
- CC50 [26, 30]: 7.94 µM
- GI50 [27]: 2.79 µM
- TGI [27]: 14.5 µM
- CC50 [27, 30]: 46.9 µM
- GI50 [28]: 3.65 µM
- LC50 [28]: 64.8 µM
- TGI [28]: 13 µM
- GI50 [29]: 2.66 µM
- LC50 [29]: 49.5 µM
- TGI [29]: 9.77 µM
